Source: ChEMBL document CHEMBL1275417, “Biological activities of novel gyrase inhibitors of the aminocoumarin class” (Antimicrob Agents Chemother, 2008)
Converted amounts (≈) assume the structure as drawn. The source made the active and inactive calls. No cut-off for these calls is given here.

Assays:
DNA gyrase subunit B = DNA gyrase subunit B (Escherichia coli, UniProt P0AES6); assay: Inhibition of Escherichia coli JM109 DNA gyrase subunit B assessed as ATP hydrolysis by ATPase assay
[1] = target: DNA gyrase subunit A (Escherichia coli K-12) (UniProt P0AES4); assay: Inhibition of Escherichia coli K-12 DNA gyrase A expressed in Escherichia coli DC2 assessed as compound concentration required for => 4-fold induction of luxCDABE operon by reported gene assay
Outline: (§1)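 E. coli DC2 carrying a gyrA or sulA promoter–luxCDABE (Photorhabdus) fusion plasmid. Grown overnight at 37°C in LB with 2 μg/ml tetracycline, then diluted 1:100 in LB without tetracycline and precultured 1.5 h at 37°C. Compounds were added from DMSO stocks to 1% final DMSO and incubated 5 h at 37°C. Bioluminescence was divided by A595, and induction factor is the treated/untreated ratio. The value is the lowest test concentration giving ≥4-fold induction.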

[2] = target: T1, Cell division inhibitor SulA (Escherichia coli K-12) (UniProt P0AFZ5); assay: Inhibition of Escherichia coli K-12 DNA sulA expressed in Escherichia coli DC2 assessed as compound concentration required for => 4-fold induction of luxCDABE operon by reported gene assay; outline: as §1
T1 sequence (whole entry): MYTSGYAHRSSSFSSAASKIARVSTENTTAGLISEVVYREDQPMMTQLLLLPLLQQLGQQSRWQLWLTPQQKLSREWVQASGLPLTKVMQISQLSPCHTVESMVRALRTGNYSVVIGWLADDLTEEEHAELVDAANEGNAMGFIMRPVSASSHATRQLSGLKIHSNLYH

[3] = target: DNA gyrase (Escherichia coli); assay: Inhibition of Escherichia coli JM109 DNA gyrase assessed as DNA triple helix formation by supercoiling assay
Staphylococcus aureus [4] = assay: Antibacterial activity against Staphylococcus aureus ATCC 29213 by broth microdilution method; assay type: functional
Staphylococcus aureus [5] = assay: Antibacterial activity against Staphylococcus aureus ATCC 43300 by broth microdilution method; assay type: functional
Staphylococcus aureus [6] = assay: Antibacterial activity against Staphylococcus aureus 80CR5 by broth microdilution method; assay type: functional
Streptococcus pneumoniae [7] = assay: Antibacterial activity against Streptococcus pneumoniae ATCC 49619 by broth microdilution method; assay type: functional
Streptococcus pneumoniae [8] = assay: Antibacterial activity against Streptococcus pneumoniae SL336-T by broth microdilution method; assay type: functional
Streptococcus pneumoniae [9] = assay: Antibacterial activity against Streptococcus pneumoniae TUPELO by broth microdilution method; assay type: functional
Enterococcus faecalis = assay: Antibacterial activity against Enterococcus faecalis ATCC 29212 by broth microdilution method; assay type: functional
Enterococcus faecium = assay: Antibacterial activity against Enterococcus faecium ATCC 19434 by broth microdilution method; assay type: functional
Escherichia coli [10] = assay: Antibacterial activity against Escherichia coli ATCC 25922 by broth microdilution method; assay type: functional
Escherichia coli [11] = assay: Antibacterial activity against Escherichia coli UB1005 by broth microdilution method; assay type: functional
Escherichia coli [12] = assay: Antibacterial activity against Escherichia coli DC2 by broth microdilution method; assay type: functional
Klebsiella pneumoniae = assay: Antibacterial activity against Klebsiella pneumoniae ATCC 27736 by broth microdilution method; assay type: functional
Pseudomonas aeruginosa [13] = assay: Antibacterial activity against Pseudomonas aeruginosa ATCC 27853 by broth microdilution method; assay type: functional
Pseudomonas aeruginosa [14] = assay: Antibacterial activity against Pseudomonas aeruginosa K799/WT by broth microdilution method; assay type: functional
Pseudomonas aeruginosa [15] = assay: Antibacterial activity against Pseudomonas aeruginosa K799/61 by broth microdilution method; assay type: functional

| IC50 (DNA gyrase subunit B) [nM] | Activity [1] | Activity [2] | IC50 [3] [nM] | SMILES | further results |
| --- | --- | --- | --- | --- | --- |
| 280 | inactive | 12.5 µM |  | CO[C@@H]1[C@@H](O)[C@@H](OC(=O)c2ccc(C)[nH]2)[C@H](Oc2ccc3c(O)c(NC(=O)c4ccc(SC)cc4)c(=O)oc3c2Cl)OC1(C)C |  |
| 297 | > 100 µM | 50 µM | 110 | CO[C@@H]1[C@@H](O)[C@@H](OC(=O)c2ccc(C)[nH]2)[C@H](Oc2ccc3c(O)c(NC(=O)c4ccccc4)c(=O)oc3c2Cl)OC1(C)C |  |
| 376 | 100 µM | 100 µM | 320 | CO[C@@H]1[C@@H](O)[C@@H](OC(=O)c2ccc(C)[nH]2)[C@H](Oc2ccc3c(O)c(NC(=O)c4cc(C)c(O)c(C)c4)c(=O)oc3c2Cl)OC1(C)C |  |
| > 10000 | 3.1 µM | inactive |  | CCCc1cc(C(=O)Nc2c(O)c3ccc(O[C@@H]4OC(C)(C)[C@H](OC)[C@@H](O)[C@H]4O)c(C)c3oc2=O)ccc1O |  |
| 73 | 3.1 µM | 3.1 µM | 41 | CO[C@@H]1[C@@H](OC(=O)c2ccc(C)[nH]2)[C@@H](O)[C@H](Oc2ccc3c(O)c(NC(=O)c4ccc(O)c(NC(=O)C(C)C)c4)c(=O)oc3c2Cl)OC1(C)C | MIC (Staphylococcus aureus [4]): 2 µg/mL (≈ 2.8 µM); MIC (Staphylococcus aureus [5]): 4 µg/mL (≈ 5.6 µM); MIC (Staphylococcus aureus [6]): > 32 µg/mL; MIC (Streptococcus pneumoniae [7]): 4 µg/mL (≈ 5.6 µM); MIC (Streptococcus pneumoniae [8]): 8 µg/mL (≈ 11.2 µM); MIC (Streptococcus pneumoniae [9]): 16 µg/mL (≈ 22.4 µM); MIC (Enterococcus faecalis): 32 µg/mL (≈ 44.8 µM); MIC (Enterococcus faecium): > 32 µg/mL; MIC (Escherichia coli [10]): > 32 µg/mL; MIC (Escherichia coli [11]): > 32 µg/mL; MIC (Escherichia coli [12]): 16 µg/mL (≈ 22.4 µM); MIC (Klebsiella pneumoniae): > 32 µg/mL; MIC (Pseudomonas aeruginosa [13]): > 32 µg/mL; MIC (Pseudomonas aeruginosa [14]): > 32 µg/mL; MIC (Pseudomonas aeruginosa [15]): 1 µg/mL (≈ 1.4 µM) |
| 784 | > 100 µM | 100 µM | 190 | CO[C@@H]1[C@@H](O)[C@@H](OC(=O)c2ccc(C)[nH]2)[C@H](Oc2ccc3c(O)c(NC(=O)c4ccc(N)c(C)c4)c(=O)oc3c2C)OC1(C)C |  |
| 122 | 25 µM | 6.3 µM | 22 | COc1cc(C(=O)Nc2c(O)c3ccc(O[C@@H]4OC(C)(C)[C@H](OC)[C@@H](OC(=O)c5ccc(C)[nH]5)[C@H]4O)c(Cl)c3oc2=O)ccc1O | MIC (Staphylococcus aureus [4]): 1 µg/mL (≈ 1.52 µM); MIC (Staphylococcus aureus [5]): 1 µg/mL (≈ 1.52 µM); MIC (Staphylococcus aureus [6]): 32 µg/mL (≈ 48.6 µM); MIC (Streptococcus pneumoniae [7]): 2 µg/mL (≈ 3.03 µM); MIC (Streptococcus pneumoniae [8]): 4 µg/mL (≈ 6.07 µM); MIC (Streptococcus pneumoniae [9]): 8 µg/mL (≈ 12.1 µM); MIC (Enterococcus faecalis): 16 µg/mL (≈ 24.3 µM); MIC (Enterococcus faecium): > 32 µg/mL; MIC (Escherichia coli [10]): > 32 µg/mL; MIC (Escherichia coli [11]): > 32 µg/mL; MIC (Escherichia coli [12]): 32 µg/mL (≈ 48.6 µM); MIC (Klebsiella pneumoniae): > 32 µg/mL; MIC (Pseudomonas aeruginosa [13]): > 32 µg/mL; MIC (Pseudomonas aeruginosa [14]): > 32 µg/mL; MIC (Pseudomonas aeruginosa [15]): 1 µg/mL (≈ 1.52 µM) |
| 219 | 50 µM | 50 µM | 50 | CO[C@@H]1[C@@H](OC(=O)c2ccc(C)[nH]2)[C@@H](O)[C@H](Oc2ccc3c(O)c(NC(=O)c4ccccc4)c(=O)oc3c2)OC1(C)C |  |
| 758 | 25 µM | 100 µM | 140 | CCCc1cc(C(=O)Nc2c(O)c3ccc(O[C@@H]4OC(C)(C)[C@H](OC)[C@@H](O)[C@H]4OC(=O)c4ccc(C)[nH]4)c(C)c3oc2=O)ccc1O |  |
| 137 | 25 µM | 25 µM | 32 | CO[C@@H]1[C@@H](OC(=O)c2ccc(C)[nH]2)[C@@H](O)[C@H](Oc2ccc3c(O)c(NC(=O)/C=C/c4ccc(O)c(Cl)c4)c(=O)oc3c2Cl)OC1(C)C |  |
| 276 | 50 µM | 50 µM | 280 | CO[C@@H]1[C@@H](OC(=O)c2ccc(C)[nH]2)[C@@H](O)[C@H](Oc2ccc3c(O)c(NC(=O)/C=C/c4ccc(O)c(Cl)c4)c(=O)oc3c2)OC1(C)C |  |
| 2790 | inactive | 100 µM | 460 | C=CCc1cc(C(=O)Nc2c(O)c3ccc(O[C@@H]4OC(C)(C)[C@H](OC)[C@@H](O)[C@H]4OC(=O)c4ccc(C)[nH]4)c(C)c3oc2=O)ccc1O |  |
| > 10000 | inactive | inactive |  | CO[C@@H]1[C@@H](O)[C@@H](O)[C@H](Oc2ccc3c(O)c(NC(=O)c4cc(C)c(O)c(C)c4)c(=O)oc3c2C)OC1(C)C |  |
| 891 | inactive | 100 µM | 460 | COc1cc(C(=O)Nc2c(O)c3ccc(O[C@@H]4OC(C)(C)[C@H](OC)[C@@H](O)[C@H]4OC(=O)c4ccc(C)[nH]4)c(Cl)c3oc2=O)ccc1O |  |
| > 10000 | inactive | inactive |  | CO[C@@H]1[C@@H](O)[C@@H](O)[C@H](Oc2ccc3c(O)c(NC(=O)/C=C/c4ccccc4)c(=O)oc3c2C)OC1(C)C |  |
| 598 | > 100 µM | inactive | 1200 | CO[C@@H]1[C@@H](O)[C@@H](OC(=O)c2ccc(C)[nH]2)[C@H](Oc2ccc3c(O)c(NC(=O)/C=C/c4ccccc4)c(=O)oc3c2Cl)OC1(C)C |  |
| > 10000 | inactive | inactive |  | COc1cc(C(=O)Nc2c(O)c3ccc(O[C@@H]4OC(C)(C)[C@H](OC)[C@@H](O)[C@H]4O)c(C)c3oc2=O)ccc1O |  |
| 72 | 3.1 µM | 3.1 µM | < 5 | CO[C@@H]1[C@@H](OC(=O)c2ccc(C)[nH]2)[C@@H](O)[C@H](Oc2ccc3c(O)c(NC(=O)c4ccccc4)c(=O)oc3c2Cl)OC1(C)C |  |
| 185 | 25 µM | 25 µM | 75 | COc1cc(C(=O)Nc2c(O)c3ccc(O[C@@H]4OC(C)(C)[C@H](OC)[C@@H](OC(=O)c5ccc(C)[nH]5)[C@H]4O)cc3oc2=O)ccc1O |  |
| 131 | 6.3 µM | 6.3 µM |  | CO[C@@H]1[C@@H](OC(=O)c2ccc(C)[nH]2)[C@@H](O)[C@H](Oc2ccc3c(O)c(NC(=O)c4ccccc4)c(=O)oc3c2C)OC1(C)C |  |
| > 10000 | inactive | inactive |  | CO[C@@H]1[C@@H](O)[C@@H](O)[C@H](Oc2ccc3c(O)c(NC(=O)c4ccccc4)c(=O)oc3c2C)OC1(C)C |  |
| 106 | inactive | 50 µM |  | CO[C@@H]1[C@@H](OC(=O)c2ccc(C)[nH]2)[C@@H](O)[C@H](Oc2ccc3c(O)c(NC(=O)/C=C/c4ccccc4)c(=O)oc3c2C)OC1(C)C |  |

| SMILES | IC50 (DNA gyrase subunit B) [nM] | Activity [1] | Activity [2] | IC50 [3] [nM] | further results |
| --- | --- | --- | --- | --- | --- |
| CO[C@@H]1[C@@H](OC(N)=O)[C@@H](O)[C@H](Oc2ccc3c(O)c(NC(=O)c4ccc(O)c(CC=C(C)C)c4)c(=O)oc3c2C)OC1(C)C [NOVOBIOCIN] |  | 3.1 µM | 6.3 µM |  | MIC (Staphylococcus aureus [4]): 0.25 µg/mL (≈ 0.408 µM); MIC (Staphylococcus aureus [5]): 0.25 µg/mL (≈ 0.408 µM); MIC (Staphylococcus aureus [6]): > 32 µg/mL; MIC (Streptococcus pneumoniae [7]): 1 µg/mL (≈ 1.63 µM); MIC (Streptococcus pneumoniae [8]): 2 µg/mL (≈ 3.26 µM); MIC (Streptococcus pneumoniae [9]): 2 µg/mL (≈ 3.26 µM); MIC (Enterococcus faecalis): > 32 µg/mL; MIC (Enterococcus faecium): > 32 µg/mL; MIC (Escherichia coli [10]): > 32 µg/mL; MIC (Escherichia coli [11]): > 32 µg/mL; MIC (Escherichia coli [12]): 4 µg/mL (≈ 6.53 µM); MIC (Klebsiella pneumoniae): > 32 µg/mL; MIC (Pseudomonas aeruginosa [13]): > 32 µg/mL; MIC (Pseudomonas aeruginosa [14]): > 32 µg/mL; MIC (Pseudomonas aeruginosa [15]): 1 µg/mL (≈ 1.63 µM) |
| CO[C@@H]1[C@@H](OC(=O)c2ccc(C)[nH]2)[C@@H](O)[C@H](Oc2ccc3c(O)c(NC(=O)c4ccc(O)c(CC=C(C)C)c4)c(=O)oc3c2Cl)OC1(C)C [CHLOROBIOCIN] |  | 1.6 µM | < 1 µM |  | MIC (Staphylococcus aureus [4]): ≤ 0.06 µg/mL; MIC (Staphylococcus aureus [5]): ≤ 0.06 µg/mL; MIC (Staphylococcus aureus [6]): 4 µg/mL (≈ 5.74 µM); MIC (Streptococcus pneumoniae [7]): 0.25 µg/mL (≈ 0.359 µM); MIC (Streptococcus pneumoniae [8]): 1 µg/mL (≈ 1.43 µM); MIC (Streptococcus pneumoniae [9]): 1 µg/mL (≈ 1.43 µM); MIC (Enterococcus faecalis): 4 µg/mL (≈ 5.74 µM); MIC (Enterococcus faecium): > 32 µg/mL; MIC (Escherichia coli [10]): 32 µg/mL (≈ 45.9 µM); MIC (Escherichia coli [11]): > 32 µg/mL; MIC (Escherichia coli [12]): 2 µg/mL (≈ 2.87 µM); MIC (Klebsiella pneumoniae): 16 µg/mL (≈ 23 µM); MIC (Pseudomonas aeruginosa [13]): 8 µg/mL (≈ 11.5 µM); MIC (Pseudomonas aeruginosa [14]): 16 µg/mL (≈ 23 µM); MIC (Pseudomonas aeruginosa [15]): ≤ 0.06 µg/mL |
